Reference: ChEMBL document CHEMBL4261538, “Synthesis and molecular docking studies of xanthone attached amino acids as potential antimicrobial and anti-inflammatory agents” (Medchemcomm, 2017)

Tests used:
[1] = system: Aspergillus niger; experiment: Antifungal activity against Aspergillus niger at 50 ug/ml incubated for 48 hrs by agar well diffusion method; type: functional; details: read-out: DIZ
How it was run: (§1)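 Compounds dissolved in DMSO at 5 mg mL⁻¹ and 5–20 µL added to 6 mm wells, giving 25, 50, 75, 100 µg per well. Bavistin was the positive control and DMSO the negative control. Plates incubated at 28 °C for 48 h, then inhibition zone diameter (mm) measured. Values are means of three determinations.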

[2] = system: Candida albicans; experiment: Antifungal activity against Candida albicans at 75 ug/ml incubated for 48 hrs by agar well diffusion method; type: functional; details: read-out: DIZ; how it was run: as §1
[3] = system: Staphylococcus aureus; experiment: Antibacterial activity against Staphylococcus aureus at 25 ug/ml incubated for 24 hrs by agar well diffusion method; type: functional; details: read-out: DIZ
How it was run: as §1, with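 “Bacteria grown in nutrient broth at 37 °C for 24 h, then subcultured at room temperature. Compounds” for “Compounds”, “Gentamicin” for “Bavistin”, “held” for “incubated”, “37” for “28”, “24” for “48”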

[4] = system: Aspergillus niger; experiment: Antifungal activity against Aspergillus niger incubated for 48 to 72 hrs by microdilution method; type: functional
How it was run: (§2)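 Sabouraud agar plates inoculated with fungal suspension at 10⁵ CFU mL⁻¹ plus serially diluted compounds and bavistin reference, both in DMSO. Incubated at 25 °C for 48–72 h. MIC is the lowest concentration completely inhibiting growth. Values are means of three determinations.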

[5] = system: Candida albicans; experiment: Antifungal activity against Candida albicans at 50 ug/ml incubated for 48 hrs by agar well diffusion method; type: functional; details: read-out: DIZ; how it was run: as §1
[6] = system: Aspergillus niger; experiment: Antifungal activity against Aspergillus niger at 25 ug/ml incubated for 48 hrs by agar well diffusion method; type: functional; details: read-out: DIZ; how it was run: as §1
[7] = system: Staphylococcus aureus; experiment: Antibacterial activity against Staphylococcus aureus at 100 ug/ml incubated for 24 hrs by agar well diffusion method; type: functional; details: read-out: DIZ
How it was run: as §1, with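 “Bacteria grown in nutrient broth at 37 °C for 24 h, then subcultured at room temperature. Compounds” for “Compounds”, “Gentamicin” for “Bavistin”, “held” for “incubated”, “37” for “28”, “24” for “48”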

[8] = system: Staphylococcus aureus; experiment: Antibacterial activity against Staphylococcus aureus incubated for 24 hrs by microdilution method; type: functional
[9] = system: Staphylococcus aureus; experiment: Antibacterial activity against Staphylococcus aureus at 75 ug/ml incubated for 24 hrs by agar well diffusion method; type: functional; details: read-out: DIZ
How it was run: as §1, with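 “Bacteria grown in nutrient broth at 37 °C for 24 h, then subcultured at room temperature. Compounds” for “Compounds”, “Gentamicin” for “Bavistin”, “held” for “incubated”, “37” for “28”, “24” for “48”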

[10] = system: Fusarium oxysporum; experiment: Antifungal activity against Fusarium oxysporum at 100 ug/ml incubated for 48 hrs by agar well diffusion method; type: functional; details: read-out: DIZ; how it was run: as §1
[11] = system: Aspergillus niger; experiment: Antifungal activity against Aspergillus niger at 100 ug/ml incubated for 48 hrs by agar well diffusion method; type: functional; details: read-out: DIZ; how it was run: as §1
[12] = system: Staphylococcus aureus; experiment: Antibacterial activity against Staphylococcus aureus at 50 ug/ml incubated for 24 hrs by agar well diffusion method; type: functional; details: read-out: DIZ
How it was run: as §1, with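 “Bacteria grown in nutrient broth at 37 °C for 24 h, then subcultured at room temperature. Compounds” for “Compounds”, “Gentamicin” for “Bavistin”, “held” for “incubated”, “37” for “28”, “24” for “48”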

[13] = system: Fusarium oxysporum; experiment: Antifungal activity against Fusarium oxysporum at 75 ug/ml incubated for 48 hrs by agar well diffusion method; type: functional; details: read-out: DIZ; how it was run: as §1
[14] = system: Klebsiella pneumoniae; experiment: Antibacterial activity against Klebsiella pneumoniae at 50 ug/ml incubated for 24 hrs by agar well diffusion method; type: functional; details: read-out: DIZ
How it was run: as §1, with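 “Bacteria grown in nutrient broth at 37 °C for 24 h, then subcultured at room temperature. Compounds” for “Compounds”, “Gentamicin” for “Bavistin”, “held” for “incubated”, “37” for “28”, “24” for “48”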

[15] = system: Fusarium oxysporum; experiment: Antifungal activity against Fusarium oxysporum at 25 ug/ml incubated for 48 hrs by agar well diffusion method; type: functional; details: read-out: DIZ; how it was run: as §1
[16] = system: Escherichia coli; experiment: Antibacterial activity against Escherichia coli at 50 ug/ml incubated for 24 hrs by agar well diffusion method; type: functional; details: read-out: DIZ
How it was run: as §1, with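 “Bacteria grown in nutrient broth at 37 °C for 24 h, then subcultured at room temperature. Compounds” for “Compounds”, “Gentamicin” for “Bavistin”, “held” for “incubated”, “37” for “28”, “24” for “48”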

[17] = system: Candida albicans; experiment: Antifungal activity against Candida albicans at 25 ug/ml incubated for 48 hrs by agar well diffusion method; type: functional; details: read-out: DIZ; how it was run: as §1
[18] = system: Escherichia coli; experiment: Antibacterial activity against Escherichia coli incubated for 24 hrs by microdilution method; type: functional
[19] = system: Erythrocyte; experiment: Anti-inflammatory activity in human RBC assessed as inhibition of hypotonic solution-induced hemolysis after 10 mins by spectrophotometric method; type: functional, cell-based
How it was run: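 Human blood (heparinized) washed with 0.9% saline, packed cells made into a 40% v/v stock in isotonic phosphate buffer (154 mM NaCl, 10 mM sodium phosphate, pH 7.4). Stock RBC mixed with hypotonic buffer (50 mM NaCl, 10 mM phosphate, pH 7.4) plus sample at 20–100 µg mL⁻¹.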

[20] = system: Bacillus subtilis; experiment: Antibacterial activity against Bacillus subtilis at 100 ug/ml incubated for 24 hrs by agar well diffusion method; type: functional; details: read-out: DIZ
How it was run: as §1, with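 “Bacteria grown in nutrient broth at 37 °C for 24 h, then subcultured at room temperature. Compounds” for “Compounds”, “Gentamicin” for “Bavistin”, “held” for “incubated”, “37” for “28”, “24” for “48”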

[21] = system: Bacillus subtilis; experiment: Antibacterial activity against Bacillus subtilis at 75 ug/ml incubated for 24 hrs by agar well diffusion method; type: functional; details: read-out: DIZ
How it was run: as §1, with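 “Bacteria grown in nutrient broth at 37 °C for 24 h, then subcultured at room temperature. Compounds” for “Compounds”, “Gentamicin” for “Bavistin”, “held” for “incubated”, “37” for “28”, “24” for “48”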

[22] = system: Aspergillus niger; experiment: Antifungal activity against Aspergillus niger at 75 ug/ml incubated for 48 hrs by agar well diffusion method; type: functional; details: read-out: DIZ; how it was run: as §1
[23] = system: Candida albicans; experiment: Antifungal activity against Candida albicans at 100 ug/ml incubated for 48 hrs by agar well diffusion method; type: functional; details: read-out: DIZ; how it was run: as §1
[24] = system: Bacillus subtilis; experiment: Antibacterial activity against Bacillus subtilis at 25 ug/ml incubated for 24 hrs by agar well diffusion method; type: functional; details: read-out: DIZ
How it was run: as §1, with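 “Bacteria grown in nutrient broth at 37 °C for 24 h, then subcultured at room temperature. Compounds” for “Compounds”, “Gentamicin” for “Bavistin”, “held” for “incubated”, “37” for “28”, “24” for “48”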

[25] = system: Staphylococcus aureus; experiment: Induction of cell membrane damage in Staphylococcus aureus assessed as cell content leakage at MIC by spectrophotometric method; type: functional, organism-based; details: TDE = time-dependent effect
How it was run: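 Log-phase S. aureus inoculated into 0.1% sterile peptone water, with an untreated control, and held at 37 °C for 0, 30, 60 and 120 min. 1 mL of broth centrifuged and supernatant OD read at 260 nm to measure released DNA. Run in triplicate, repeated three times.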

[26] = system: Bacillus subtilis; experiment: Antibacterial activity against Bacillus subtilis at 50 ug/ml incubated for 24 hrs by agar well diffusion method; type: functional; details: read-out: DIZ
How it was run: as §1, with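 “Bacteria grown in nutrient broth at 37 °C for 24 h, then subcultured at room temperature. Compounds” for “Compounds”, “Gentamicin” for “Bavistin”, “held” for “incubated”, “37” for “28”, “24” for “48”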

[27] = system: Fusarium oxysporum; experiment: Antifungal activity against Fusarium oxysporum incubated for 48 to 72 hrs by microdilution method; type: functional; how it was run: as §2
[28] = system: Escherichia coli; experiment: Antibacterial activity against Escherichia coli at 75 ug/ml incubated for 24 hrs by agar well diffusion method; type: functional; details: read-out: DIZ
How it was run: as §1, with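 “Bacteria grown in nutrient broth at 37 °C for 24 h, then subcultured at room temperature. Compounds” for “Compounds”, “Gentamicin” for “Bavistin”, “held” for “incubated”, “37” for “28”, “24” for “48”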

[29] = system: Escherichia coli; experiment: Antibacterial activity against Escherichia coli at 25 ug/ml incubated for 24 hrs by agar well diffusion method; type: functional; details: read-out: DIZ
How it was run: as §1, with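 “Bacteria grown in nutrient broth at 37 °C for 24 h, then subcultured at room temperature. Compounds” for “Compounds”, “Gentamicin” for “Bavistin”, “held” for “incubated”, “37” for “28”, “24” for “48”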

[30] = system: Klebsiella pneumoniae; experiment: Antibacterial activity against Klebsiella pneumoniae at 100 ug/ml incubated for 24 hrs by agar well diffusion method; type: functional; details: read-out: DIZ
How it was run: as §1, with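 “Bacteria grown in nutrient broth at 37 °C for 24 h, then subcultured at room temperature. Compounds” for “Compounds”, “Gentamicin” for “Bavistin”, “held” for “incubated”, “37” for “28”, “24” for “48”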

[31] = system: Klebsiella pneumoniae; experiment: Antibacterial activity against Klebsiella pneumoniae incubated for 24 hrs by microdilution method; type: functional
[32] = system: Escherichia coli; experiment: Antibacterial activity against Escherichia coli at 100 ug/ml incubated for 24 hrs by agar well diffusion method; type: functional; details: read-out: DIZ
How it was run: as §1, with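 “Bacteria grown in nutrient broth at 37 °C for 24 h, then subcultured at room temperature. Compounds” for “Compounds”, “Gentamicin” for “Bavistin”, “held” for “incubated”, “37” for “28”, “24” for “48”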

[33] = system: Fusarium oxysporum; experiment: Antifungal activity against Fusarium oxysporum at 50 ug/ml incubated for 48 hrs by agar well diffusion method; type: functional; details: read-out: DIZ; how it was run: as §1
[34] = system: Klebsiella pneumoniae; experiment: Antibacterial activity against Klebsiella pneumoniae at 25 ug/ml incubated for 24 hrs by agar well diffusion method; type: functional; details: read-out: DIZ
How it was run: as §1, with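 “Bacteria grown in nutrient broth at 37 °C for 24 h, then subcultured at room temperature. Compounds” for “Compounds”, “Gentamicin” for “Bavistin”, “held” for “incubated”, “37” for “28”, “24” for “48”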

[35] = system: Bacillus subtilis; experiment: Antibacterial activity against Bacillus subtilis incubated for 24 hrs by microdilution method; type: functional
[36] = system: Klebsiella pneumoniae; experiment: Antibacterial activity against Klebsiella pneumoniae at 75 ug/ml incubated for 24 hrs by agar well diffusion method; type: functional; details: read-out: DIZ
How it was run: as §1, with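 “Bacteria grown in nutrient broth at 37 °C for 24 h, then subcultured at room temperature. Compounds” for “Compounds”, “Gentamicin” for “Bavistin”, “held” for “incubated”, “37” for “28”, “24” for “48”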

[37] = system: Candida albicans; experiment: Antifungal activity against Candida albicans incubated for 48 to 72 hrs by microdilution method; type: functional; how it was run: as §2

Cl.O=C(Oc1ccc2c(=O)c3ccccc3oc2c1)[C@@H]1CCCN1
zone of inhibition at 50 µg/mL [1]: 24 mm | zone of inhibition at 75 µg/mL [2]: 27 mm | zone of inhibition at 25 µg/mL [3]: 20 mm | MIC [4]: 27 µg/mL | zone of inhibition at 50 µg/mL [5]: 22 mm | zone of inhibition at 25 µg/mL [6]: 17 mm | zone of inhibition at 100 µg/mL [7]: 35 mm | MIC [8]: 26 µg/mL | zone of inhibition at 75 µg/mL [9]: 31 mm | zone of inhibition at 100 µg/mL [10]: 35 mm | zone of inhibition at 100 µg/mL [11]: 33 mm | zone of inhibition at 50 µg/mL [12]: 27 mm | zone of inhibition at 75 µg/mL [13]: 29 mm | zone of inhibition at 50 µg/mL [14]: 28 mm | zone of inhibition at 25 µg/mL [15]: 20 mm | zone of inhibition at 50 µg/mL [16]: 25 mm | zone of inhibition at 25 µg/mL [17]: 16 mm | MIC [18]: 24 µg/mL | IC50 [19]: 36 µg/mL | zone of inhibition at 100 µg/mL [20]: 37 mm | zone of inhibition at 75 µg/mL [21]: 32 mm | zone of inhibition at 75 µg/mL [22]: 30 mm | zone of inhibition at 100 µg/mL [23]: 34 mm | zone of inhibition at 25 µg/mL [24]: 18 mm | Activity [25]: Tde | zone of inhibition at 50 µg/mL [26]: 26 mm | MIC [27]: 28 µg/mL | zone of inhibition at 75 µg/mL [28]: 32 mm | zone of inhibition at 25 µg/mL [29]: 20 mm | zone of inhibition at 100 µg/mL [30]: 38 mm | MIC [31]: 26 µg/mL | zone of inhibition at 100 µg/mL [32]: 39 mm | zone of inhibition at 50 µg/mL [33]: 24 mm | zone of inhibition at 25 µg/mL [34]: 18 mm | MIC [35]: 25 µg/mL | zone of inhibition at 75 µg/mL [36]: 33 mm | MIC [37]: 28 µg/mL
